In ChEMBL document CHEMBL5724801, “EUbOPEN Chemogenomics Library - Multiplex” (2024):
Values joined by “and” are separate entries in the source; they are usually repeats but may differ in a detail not shown here. Identical values can stand only once.

System: Fibroblast
Assay: Multiplex assay against human fibroblast
Type: toxicity, cell-based
Method in brief: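 Cells were classed with CellPathfinder machine-learning gating, first as Hoechst high-intensity objects or normal cells, then (normal cells) as healthy, pyknosed or fragmented nuclei, and finally (pyknosed cells) as mitotic or apoptotic. Staining of live cells at seeding used Hoechst33342, BioTracker Green Microtubule Cytoskeleton Dye, MitoTracker Red and Annexin V Alexa Fluor 680, with imaging on a CQ1 microscope at 37°C and 5% CO2 after compound addition. Tubulin, mitochondrial-mass and membrane-permeability phenotypes are per cents of healthy-nucleus cells.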

[1] = 12 h, 1 µM, compound concentration 1 uM
[2] = 12 h, 10 µM, compound concentration 10 uM
[3] = 24 h, 1 µM, compound concentration 1 uM
[4] = 24 h, 10 µM, compound concentration 10 uM
[5] = 48 h, 1 µM, compound concentration 1 uM
[6] = 48 h, 10 µM, compound concentration 10 uM

S=C(NCCCc1c[nH]cn1)NCCCN(Cc1ccc(Cl)c(Cl)c1)c1ccc(Br)cn1
Population Apoptotic (%) [1]: 40% and 31%
Population Fragmented Nuclei (%) [1]: 13% and 30%
Population Healthy Nuclei (%) [1]: 71% and 50%
Population Hoechst High Intensity Objects (%) [1]: 5% and 4%
Population Membrane Permeable-Phenotype (%) [1]: 1% and 5%
Population Mitochondria Different-Phenotype (%) [1]: 5% and 6%
Population Mitotic Cells (%) [1]: 60% and 68%
Population Normal (%) [1]: 94% and 95%
Population Pyknosed Nuclei (%) [1]: 14% and 18%
Population Tubulin-Different-Phenotype (%) [1]: 26% and 37%
Total Cell Count [1]: 142 and 181
Population Apoptotic (%) [2]: 47% and 52%
Population Fragmented Nuclei (%) [2]: 27% and 34%
Population Healthy Nuclei (%) [2]: 56% and 53%
Population Hoechst High Intensity Objects (%) [2]: 3% and 5%
Population Membrane Permeable-Phenotype (%) [2]: 0%
Population Mitochondria Different-Phenotype (%) [2]: 15% and 10%
Population Mitotic Cells (%) [2]: 52% and 47%
Population Normal (%) [2]: 96% and 94%
Population Pyknosed Nuclei (%) [2]: 16% and 12%
Population Tubulin-Different-Phenotype (%) [2]: 89%
Total Cell Count [2]: 220 and 279
Population Apoptotic (%) [3]: 69% and 23%
Population Fragmented Nuclei (%) [3]: 15% and 30%
Population Healthy Nuclei (%) [3]: 74% and 57%
Population Hoechst High Intensity Objects (%) [3]: 4% and 1%
Population Membrane Permeable-Phenotype (%) [3]: 2%
Population Mitochondria Different-Phenotype (%) [3]: 2% and 6%
Population Mitotic Cells (%) [3]: 30% and 76%
Population Normal (%) [3]: 95% and 98%
Population Pyknosed Nuclei (%) [3]: 9% and 11%
Population Tubulin-Different-Phenotype (%) [3]: 28% and 42%
Total Cell Count [3]: 137 and 183
Population Apoptotic (%) [4]: 66% and 61%
Population Fragmented Nuclei (%) [4]: 22% and 27%
Population Healthy Nuclei (%) [4]: 61% and 59%
Population Hoechst High Intensity Objects (%) [4]: 1% and 4%
Population Membrane Permeable-Phenotype (%) [4]: 0% and 2%
Population Mitochondria Different-Phenotype (%) [4]: 19% and 7%
Population Mitotic Cells (%) [4]: 33% and 38%
Population Normal (%) [4]: 98% and 95%
Population Pyknosed Nuclei (%) [4]: 15% and 13%
Population Tubulin-Different-Phenotype (%) [4]: 93% and 95%
Total Cell Count [4]: 214 and 248
Population Apoptotic (%) [5]: 75% and 35%
Population Fragmented Nuclei (%) [5]: 27% and 30%
Population Healthy Nuclei (%) [5]: 67% and 59%
Population Hoechst High Intensity Objects (%) [5]: 3% and 4%
Population Membrane Permeable-Phenotype (%) [5]: 0% and 5%
Population Mitochondria Different-Phenotype (%) [5]: 0% and 3%
Population Mitotic Cells (%) [5]: 25% and 64%
Population Normal (%) [5]: 96% and 95%
Population Pyknosed Nuclei (%) [5]: 5% and 10%
Population Tubulin-Different-Phenotype (%) [5]: 24% and 36%
Total Cell Count [5]: 156 and 178
Population Apoptotic (%) [6]: 62% and 63%
Population Fragmented Nuclei (%) [6]: 27% and 31%
Population Healthy Nuclei (%) [6]: 59% and 60%
Population Hoechst High Intensity Objects (%) [6]: 6% and 5%
Population Membrane Permeable-Phenotype (%) [6]: 0%
Population Mitochondria Different-Phenotype (%) [6]: 7% and 1%
Population Mitotic Cells (%) [6]: 37% and 36%
Population Normal (%) [6]: 93% and 94%
Population Pyknosed Nuclei (%) [6]: 12% and 7%
Population Tubulin-Different-Phenotype (%) [6]: 91% and 86%
Total Cell Count [6]: 230 and 293

CCCCC(=O)N(Cc1ccc(-c2ccccc2-c2nnn[nH]2)cc1)[C@H](C(=O)O)C(C)C
Population Apoptotic (%) [1]: 45% and 44%
Population Fragmented Nuclei (%) [1]: 9% and 21%
Population Healthy Nuclei (%) [1]: 74% and 54%
Population Hoechst High Intensity Objects (%) [1]: 4% and 3%
Population Membrane Permeable-Phenotype (%) [1]: 0% and 8%
Population Mitochondria Different-Phenotype (%) [1]: 0% and 6%
Population Mitotic Cells (%) [1]: 54% and 55%
Population Normal (%) [1]: 95% and 96%
Population Pyknosed Nuclei (%) [1]: 16% and 24%
Population Tubulin-Different-Phenotype (%) [1]: 20% and 36%
Total Cell Count [1]: 143 and 156
Population Apoptotic (%) [2]: 37%
Population Fragmented Nuclei (%) [2]: 20% and 27%
Population Healthy Nuclei (%) [2]: 56% and 42%
Population Hoechst High Intensity Objects (%) [2]: 0% and 3%
Population Membrane Permeable-Phenotype (%) [2]: 3% and 11%
Population Mitochondria Different-Phenotype (%) [2]: 3% and 11%
Population Mitotic Cells (%) [2]: 62%
Population Normal (%) [2]: 100% and 96%
Population Pyknosed Nuclei (%) [2]: 22% and 29%
Population Tubulin-Different-Phenotype (%) [2]: 23% and 51%
Total Cell Count [2]: 106 and 130
Population Apoptotic (%) [3]: 66% and 38%
Population Fragmented Nuclei (%) [3]: 15% and 21%
Population Healthy Nuclei (%) [3]: 70% and 52%
Population Hoechst High Intensity Objects (%) [3]: 0% and 2%
Population Membrane Permeable-Phenotype (%) [3]: 1% and 2%
Population Mitochondria Different-Phenotype (%) [3]: 2% and 1%
Population Mitotic Cells (%) [3]: 33% and 61%
Population Normal (%) [3]: 99% and 97%
Population Pyknosed Nuclei (%) [3]: 14% and 25%
Population Tubulin-Different-Phenotype (%) [3]: 17% and 25%
Total Cell Count [3]: 146 and 145
Population Apoptotic (%) [4]: 48% and 35%
Population Fragmented Nuclei (%) [4]: 18% and 25%
Population Healthy Nuclei (%) [4]: 56% and 44%
Population Hoechst High Intensity Objects (%) [4]: 2% and 4%
Population Membrane Permeable-Phenotype (%) [4]: 0% and 9%
Population Mitochondria Different-Phenotype (%) [4]: 1% and 10%
Population Mitotic Cells (%) [4]: 51% and 64%
Population Normal (%) [4]: 97% and 95%
Population Pyknosed Nuclei (%) [4]: 25% and 29%
Population Tubulin-Different-Phenotype (%) [4]: 31% and 65%
Total Cell Count [4]: 110 and 130
Population Apoptotic (%) [5]: 80% and 40%
Population Fragmented Nuclei (%) [5]: 18% and 27%
Population Healthy Nuclei (%) [5]: 71% and 51%
Population Hoechst High Intensity Objects (%) [5]: 6% and 3%
Population Membrane Permeable-Phenotype (%) [5]: 0% and 1%
Population Mitochondria Different-Phenotype (%) [5]: 1% and 3%
Population Mitotic Cells (%) [5]: 20% and 59%
Population Normal (%) [5]: 93% and 96%
Population Pyknosed Nuclei (%) [5]: 10% and 21%
Population Tubulin-Different-Phenotype (%) [5]: 17% and 33%
Total Cell Count [5]: 153 and 155
Population Apoptotic (%) [6]: 64% and 57%
Population Fragmented Nuclei (%) [6]: 28% and 39%
Population Healthy Nuclei (%) [6]: 56% and 39%
Population Hoechst High Intensity Objects (%) [6]: 4%
Population Membrane Permeable-Phenotype (%) [6]: 0% and 7%
Population Mitochondria Different-Phenotype (%) [6]: 5%
Population Mitotic Cells (%) [6]: 35% and 42%
Population Normal (%) [6]: 95%
Population Pyknosed Nuclei (%) [6]: 15% and 20%
Population Tubulin-Different-Phenotype (%) [6]: 30% and 69%
Total Cell Count [6]: 112 and 141
